Test results published in paper PMC4987221 (Bioorganic & medicinal chemistry letters, 2016).

Tests used:
[1] = Hepatic microsomal intrinsic clearance, human; assay type: in vitro ADME
How it was run: (§1)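 Intrinsic clearance was measured in hepatic microsomes (human for line 4, rat for line 5), and predicted hepatic clearance was calculated from the microsomal CLint. Data come from a single experiment run in triplicate.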

[2] = molecular target: T1, hM4 (Homo sapiens, UniProt P08173); assay type: cell-based
T1 sequence (P08173 1-479): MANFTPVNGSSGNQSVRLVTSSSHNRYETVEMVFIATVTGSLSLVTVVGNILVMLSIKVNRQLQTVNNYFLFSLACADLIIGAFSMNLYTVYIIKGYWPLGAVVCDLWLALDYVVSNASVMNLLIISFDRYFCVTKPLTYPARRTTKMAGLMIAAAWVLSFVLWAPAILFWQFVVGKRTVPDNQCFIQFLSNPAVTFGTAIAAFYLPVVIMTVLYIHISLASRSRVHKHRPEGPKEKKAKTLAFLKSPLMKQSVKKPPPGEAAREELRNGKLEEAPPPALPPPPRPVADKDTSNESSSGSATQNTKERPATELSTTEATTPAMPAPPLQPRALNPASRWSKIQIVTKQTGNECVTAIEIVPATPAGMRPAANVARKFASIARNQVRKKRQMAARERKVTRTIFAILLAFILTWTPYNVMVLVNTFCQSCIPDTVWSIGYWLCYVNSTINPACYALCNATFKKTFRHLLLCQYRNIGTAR
How it was run: (§2)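 Functional calcium mobilization in CHO cells expressing M4 with the Gqi5 chimeric G protein (human M4 for line 2, rat M4 for line 3). The test compound was added with a fixed EC20 acetylcholine concentration, and efficacy was expressed as % of the maximal acetylcholine response. For the screening hit, DMSO stock from the screening source plates was used. Values are means of three independent experiments, each run in triplicate.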

[3] = molecular target: T2, human M1 (Homo sapiens, UniProt P11229); test: Built-in HTS counterscreen, human M1; assay type: cell-based
T2 sequence (P11229 1-460): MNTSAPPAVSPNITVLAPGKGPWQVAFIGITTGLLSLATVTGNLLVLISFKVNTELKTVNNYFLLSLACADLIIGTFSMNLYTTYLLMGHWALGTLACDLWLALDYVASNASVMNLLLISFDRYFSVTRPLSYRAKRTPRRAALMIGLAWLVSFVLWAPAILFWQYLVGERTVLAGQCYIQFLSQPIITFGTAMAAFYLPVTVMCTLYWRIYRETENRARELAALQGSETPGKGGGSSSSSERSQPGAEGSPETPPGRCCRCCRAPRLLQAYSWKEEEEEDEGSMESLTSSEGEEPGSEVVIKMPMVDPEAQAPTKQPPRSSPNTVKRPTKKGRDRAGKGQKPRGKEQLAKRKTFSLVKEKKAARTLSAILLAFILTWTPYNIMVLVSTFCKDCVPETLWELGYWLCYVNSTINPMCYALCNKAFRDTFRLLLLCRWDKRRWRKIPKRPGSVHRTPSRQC

[4] = molecular target: T3, human M5 (Homo sapiens, UniProt P08912); test: Built-in HTS counterscreen, human M5; assay type: cell-based
T3 sequence (P08912 1-532): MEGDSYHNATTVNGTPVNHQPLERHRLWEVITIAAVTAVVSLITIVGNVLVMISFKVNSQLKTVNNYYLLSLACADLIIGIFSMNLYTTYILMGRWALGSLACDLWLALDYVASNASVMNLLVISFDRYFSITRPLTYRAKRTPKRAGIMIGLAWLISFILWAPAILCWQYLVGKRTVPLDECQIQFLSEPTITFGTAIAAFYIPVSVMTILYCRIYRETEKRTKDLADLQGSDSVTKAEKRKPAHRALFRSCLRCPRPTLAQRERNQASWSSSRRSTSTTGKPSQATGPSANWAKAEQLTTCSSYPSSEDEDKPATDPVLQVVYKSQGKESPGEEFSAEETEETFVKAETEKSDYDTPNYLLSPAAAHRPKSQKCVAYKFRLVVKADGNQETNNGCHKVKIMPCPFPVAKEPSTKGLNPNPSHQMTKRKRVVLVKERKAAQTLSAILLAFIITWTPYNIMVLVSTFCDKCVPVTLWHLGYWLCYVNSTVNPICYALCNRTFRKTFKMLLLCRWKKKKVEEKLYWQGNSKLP

[5] = molecular target: T4, rM4 (Rattus norvegicus, UniProt P08485); assay type: cell-based; conditions: unit not given
T4 sequence (P08485 1-478): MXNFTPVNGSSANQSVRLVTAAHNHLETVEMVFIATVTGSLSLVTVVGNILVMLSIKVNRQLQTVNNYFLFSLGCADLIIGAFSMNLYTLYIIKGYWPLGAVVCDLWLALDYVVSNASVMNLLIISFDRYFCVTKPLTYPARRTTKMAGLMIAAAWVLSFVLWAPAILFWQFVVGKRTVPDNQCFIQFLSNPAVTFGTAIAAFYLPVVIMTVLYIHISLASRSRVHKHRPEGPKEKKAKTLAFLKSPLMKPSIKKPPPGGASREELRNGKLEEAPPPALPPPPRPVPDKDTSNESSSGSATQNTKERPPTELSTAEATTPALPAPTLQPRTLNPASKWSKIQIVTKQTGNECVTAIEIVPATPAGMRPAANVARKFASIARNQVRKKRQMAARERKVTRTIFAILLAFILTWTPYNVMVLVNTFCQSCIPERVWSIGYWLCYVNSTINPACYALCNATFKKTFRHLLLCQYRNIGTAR
How it was run: as §2

[6] = Hepatic microsomal intrinsic clearance, rat; assay type: in vitro ADME; conditions: for predicted hepatic clearance rCLhep: rat, from microsomal CLint
How it was run: as §1

[7] = Metabolite identification in human cryopreserved hepatocytes; assay type: in vitro ADME; conditions: secondary alcohol 18 as the single major metabolite
[8] = human hepatic microsomes, in words
[9] = rat hepatic microsomes, in words

**Q.** Which “in vitro intrinsic clearance (CLint)” value [1, 8] does the source give for Cc1nc2sc(C(=O)c3ccccc3)c(N)c2c(C)c1C [Cpd 7] here?
**A.** Its value is “very high”.

**Q.** And the “predicted hepatic clearance (CLhep)” value [1, 8]?
**A.** Its value is “near hepatic blood flow rates”.

**Q.** And the “human M4 % ACh Max” value ([2]; HTS hit, using DMSO stock from the source plates)?
**A.** The value was 76%.

**Q.** What about the “hM4 ACh Max” value ([2]; unit not given) of the same compound?
**A.** The value was 76.8±4.1.

**Q.** And the “activity on human M1” value [3]?
**A.** The value was “inactive”.

**Q.** And the “activity on human M5” value [4]?
**A.** Its value is “inactive”.

**Q.** And the “rM4 ACh Max” value [5]?
**A.** Its value is 80.5±6.3.

**Q.** And the “in vitro intrinsic clearance (CLint)” value [6, 9]?
**A.** Its value is “very high”.

**Q.** What about the “predicted hepatic clearance (CLhep)” value [6, 9] of the same compound?
**A.** Its value is “near hepatic blood flow rates”.

**Q.** For Cc1cc(C)c2c(N)c(C(=O)c3ccncc3)sc2n1 [Cpd 12f], which “metabolism route (Met ID)” value [7] is on record?
**A.** The value was “rapid, and near quantitative, reductive metabolism”.

**Q.** Which results are given for Cc1cc(C)c2c(N)c(C(=O)CCc3ccncc3)sc2n1 [Cpd 19]?
**A.** predicted hepatic clearance hCLhep ([1]; human, from microsomal CLint): 18 mL/min/kg; predicted hepatic clearance rCLhep [6]: 62 mL/min/kg

**Q.** For COc1ccc(CCC(=O)c2sc3nnc(C)c(C)c3c2N)cc1F [Cpd 20], which “predicted hepatic clearance rCLhep” value [6] is on record?
**A.** Its value is 62 mL/min/kg.
